Assay outcomes (PubChem BioAssay)
L929 necroptosis: blocks zVAD induced death of L929 cells. L929 zVAD necroptosis rescue, ATP luminescence, 24 h; with zVAD 60 µM. viability rescue, % at 10 µM. actives 0.38% (n = 220,000);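 active = activation, scaled between plate controls, above about 75%, limit read from the data; inactive = activation under that limit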;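 note: 0% = zVAD with DMSO and 100% = DMSO alone without zVAD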
RBBP9 inh: blocks human serine hydrolase RBBP9; O75884; recombinant RBBP9, FP-Rh probe fluorescence polarization; inhibition, % at 7.94 µM; actives 0.2% (n = 220,000); AID 1515;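 active = inhibition above the campaign mean of all tested compounds plus 3 SD, cut at about 14% in these data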;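 note: plate controls were DMSO wells with RBBP9 for no effect and wells lacking RBBP9 protein for full effect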
Target sequence (O75884 whole entry, looked up): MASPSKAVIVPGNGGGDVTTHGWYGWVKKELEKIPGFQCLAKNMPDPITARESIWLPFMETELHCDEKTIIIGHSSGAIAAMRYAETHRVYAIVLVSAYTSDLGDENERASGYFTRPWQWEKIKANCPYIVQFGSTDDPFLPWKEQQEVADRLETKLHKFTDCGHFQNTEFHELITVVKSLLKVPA
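Measured by: FP readout at 525/598 nm; material: recombinant human RBBP9; also added: Serine-hydrolase probe FP-Rh, 375 nM pre-mixing; medium: Tris buffer pH 8.0, NaCl, Pluronic; replication: one well per compound; doses: one concentration, 7.94 µM nominal, 0.794% DMSO; timing: preincubation 30 min plus labeling 45 min at 25 °C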
Tb hexokinase: T. brucei hexokinase 1 inhibition. recombinant TbHK1, G6PDH-coupled NADH A340. inhibition, % at 10 µM. actives 0.11% (n = 220,000);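 active = inhibition of 50% or more in the single-dose primary screen; inactive = inhibition below 50%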
M18AAP inhibitor: blocks P. falciparum M18 aspartyl aminopeptidase; recombinant PfM18AAP, H-Glu-NHMec fluorogenic cleavage; inhibition, % at 7.35 µM; actives 1.2% (n = 290,000);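 active = inhibition above the campaign mean inhibition over all tested compounds plus 3 SD, cut at about 28% in these data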;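 note: 0% = plate median of test compound wells and 100% = 2 mM ZnCl2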
Hep lipid drop: hepatic lipid droplet formation modulation; inhibition, % at 6.5 µM; AML12 mouse hepatocytes, oleate lipid droplets, BODIPY imaging; actives 0.4% (n = 240,000);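 active = lipid droplet intensity inhibited by at least 50%, with more than 500 cells counted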
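material = mouse AML12 hepatocyte cell line, fixed after treatment | also added = 100 µM oleic acid challenge | doses = compound at 6.5 µM only | schedule = overnight exposure | technique = Image-based BODIPY and DAPI two-channel analysis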
TNF necrop inh: inhibitors of TNF-alpha induced necroptosis in Jurkat FADD-/- cells. AID 463075. activation (protection from cell death), % at 10 µM. actives 0.068% (n = 220,000). Jurkat FADD-/- TNF necroptosis rescue, ATP luminescence, 24 h; 0 = TNF only, 100 = no-TNF cells;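 active = activation, meaning protection from cell death, of at least 50% relative to plate controls; inactive = activation below 50%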;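 note: necroptosis triggered by 40 ng/mL TNF-alpha added together with compound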
Hep lipid conf: hepatic lipid droplet formation inhibition, confirmed | inhibition, % at 5.2 µM | actives 65% (n = 870) | AML12 mouse hepatocytes, BODIPY lipid droplet imaging; droplets induced with 100 µM oleic acid | AID 463183 | shares compounds with Hep lipid drop;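 active = inhibition of lipid droplet metric at least 50%, with more than 300 cells in each of four replicates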;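 note: plate controls were DMSO with oleic acid for no effect and 5 µM Triacsin-C for full effect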
AML12 cytotox: toxic to AML12 mouse hepatocytes in counter-screen. shares compounds with Hep lipid drop. DAPI nuclear morphology cytotoxicity imaging; active compounds read high; cells fed 100 µM oleate overnight. z-score at 5 µM. actives 3% (n = 870). AID 463200; in the data active = z-score above about 6.3;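 note: compound exposure lasted overnight at 37 °C before fixation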
AML12 tox ATP: AML12 hepatocyte cytotoxicity, confirmed. 530 tested, under 10 active. shares compounds with Hep lipid drop. AML12 mouse hepatocyte viability, ATP luminescence; cells loaded with 100 µM oleic acid. cytotoxicity, % at 50 µM;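 active = cytotoxicity above 50% in each of four replicates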;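 note: compound exposure lasted overnight at 37 °C before the ATP read; 0% = DMSO-treated cells and 100% = wells with no cells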
* hit, by the source's call; . = not tested or not shown. An excerpt weighted towards active compounds, which were near 2% of everything screened.

SMILES	L929 necroptosis	RBBP9 inh	Tb hexokinase	M18AAP inhibitor	Hep lipid drop	TNF necrop inh	Hep lipid conf	AML12 cytotox	AML12 tox ATP
Cn1ncc([N+](=O)[O-])c1C(=O)N/N=C/c1ccc(F)cc1	0	-11	-9	1	-2	1	.	.	.
Cc1cc(C)nc(SCC(=O)c2ccc(C)c(C)c2)n1	.	.	.	-9	-22	.	.	.	.
N#Cc1ccc(C23CC4(C2)[C@H](CN(CC2CCCCC2)[C@@H]4c2ccccc2)C3c2ccc(Cl)nc2)cc1 (stereo partly specified)	1	.	-3	.	20	5	.	.	.
CCOC(=O)c1c(NC(=O)C2CCCO2)sc(C)c1C (stereo unspecified)	0	-9	-9	-7	-9	0	.	.	.
Cc1ccc(Nc2nc3ccccc3s2)c(C)c1	1	7	2	4	0	28	.	.	.
COC(CNC(=O)c1ccc2c(c1)nc(C)n2-c1ccc(F)c(F)c1)OC	0	0	-1	-3	0	-1	.	.	.
CCCCOc1ccc(NC(=O)Cn2c(=O)ccc3c(C)cc(C)nc32)cc1	0	-3	1	7	66*	4	91*	-0.13	10
CN(Cc1ccccn1)C(=O)C1CCC(=O)N(CCc2ccc(Cl)cc2)C1 (stereo unspecified)	.	.	.	-4	-1	.	.	.	.
COC(=O)c1cc(-c2ccc(OC)cc2)nc2nc(SC)[nH]c(=O)c12	.	.	.	-9	67*	.	27	-0.77	.
N#CC1=C(N)Nc2ncnn2C1c1ccc([N+](=O)[O-])cc1 (stereo unspecified)	-1	5	-18	16	-10	0	.	.	.
O=C(CCN1C(=O)/C(=C/c2ccccc2Cl)SC1=S)NN1CCOCC1	.	.	.	0	0	.	.	.	.
CC(C)(C)C(=O)Nc1ccc(C(=O)NNC(=O)Cc2ccccc2)cc1	0	-7	1	0	-4	0	.	.	.
Cc1cc(N2CCOCC2)n2nc(C)c(-c3ccccc3Cl)c2n1	.	.	.	7	78*	.	107*	-0.16	7
COc1ccc(C[C@H]2CN3C(=NC[C@H]3Cc3ccccc3)N2CCNC(=O)c2ccc(C)c(Br)c2)cc1	0	.	30	.	54*	-16	-3	-0.018	.
CCc1ccc(-n2c(=O)c3ccccc3n3c(=S)[nH]nc23)cc1	.	.	.	27	.	.	.	.	.
CCOc1ccccc1-c1cc(C(=O)N/N=C/c2ccc(O)c(OC)c2)c2ccccc2n1	1	-8	-15	8	50*	0	72*	0.3	30
CCOC(=O)C1CCN(C(=O)C2(NC(=O)Nc3ccccc3Cl)CCCCC2)CC1	0	-5	-5	-6	73*	0	101*	0.094	11
CCOc1ccc(CCNC(=O)CCc2nnc3ccc(N4CCCCC4)nn23)cc1OCC	.	.	.	5	86*	.	109*	0.41	10
CCCCc1nc(SCC(=O)N2CCOCC2)c2c(=O)n(C)c(=O)n(C)c2n1	.	.	.	-4	-3	.	.	.	.
O=C(Cc1cccc2ccccc12)Nc1c(F)cccc1F	.	.	.	2	55*	.	82*	-0.75	9
CCc1nn(-c2cc(Cl)ccc2OC)c2c1C(=O)CCC2	1	-4	-1	-7	.	-8	.	.	.
CC(OC(=O)c1ccc(S(=O)(=O)N2CCCCC2)cc1)C(=O)NC1CCCCC1C (stereo unspecified)	.	.	.	-3	11	.	.	.	.
CCc1c(C#N)c(SCCC(=O)Nc2ccc(OC)cc2)nc2c1C(=O)CC(C)(C)C2	0	2	2	2	54*	5	89*	0.84	0
Cc1ccc(OCC(=O)NCc2ccc3c(c2)OCO3)c([N+](=O)[O-])n1	0	-14	9	-5	58*	1	21	-0.92	.
CCCCn1c(SCC(=O)Nc2cc(C(F)(F)F)cc(C(F)(F)F)c2)nnc1C(CC)N(C)C (stereo unspecified)	1	-8	-11	-1	78*	6	107*	-0.35	17
SMILES	L929 necroptosis	RBBP9 inh	Tb hexokinase	M18AAP inhibitor	Hep lipid drop	TNF necrop inh	Hep lipid conf	AML12 cytotox	AML12 tox ATP
CC(C)c1ccc(NC(=O)CSc2nc3ccccc3nc2N2CCCC2)cc1	.	.	.	10	70*	.	105*	0.32	6
CN1C(=O)[C@H]2[C@@H](C3CC3)N3C(=O)CN(Cc4ccccn4)C(=O)[C@@]3(Cc3ccccc3)[C@H]2C1=O	.	.	.	4	60*	.	6	-0.62	.
CCOc1ccc(C(C)NC(=S)NC2CCCCC2)cc1OCC (stereo unspecified)	0	-9	-2	-1	-1	2	.	.	.
O=C(CC1C(=O)NCCN1C(=O)Nc1ccccc1)Nc1cc(Cl)cc(Cl)c1 (stereo unspecified)	.	.	.	-11	0	.	.	.	.
CN(C(=O)c1sc2nc(N3CCCC3)c3c(c2c1N)CC(C)(C)OC3)c1ccccc1	.	.	.	24	-15	.	.	.	.
COc1ccccc1/C=N\Nc1ccccc1[N+](=O)[O-]	-1	4	-25	1	165*	-2	63*	0.72	.
Cn1c2c(c(=O)n(C)c1=O)C1c3cc(Cl)ccc3OCC1CO2 (stereo unspecified)	0	-5	17	-3	-9	1	.	.	.
COc1cccc(-c2nc(NCc3ccccc3)c3ccccc3n2)c1O	.	.	.	3	69*	.	55*	-0.68	-5
CCN1CCN(c2c(/C=C3\SC(=S)N(Cc4ccco4)C3=O)c(C)c(C#N)c(=O)n2C)CC1	-1	-6	-30	24	65*	-14	9	-0.44	.
Cc1ccc(NC(=O)Cc2ccc3c(c2)CCCC3)cc1C	0	-3	2	-4	53*	-2	64*	0.49	9
